Activity calls are given as the source filed them. No cut-off for these calls is given here.
Tests used:
[1] = Cytotoxicity against monkey MA104 cells after 24 hrs; format: cell-based, Macaca mulatta; conditions: rhesus monkey, read-out: TD50
Summary of the method: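 Confluent MA104 cells exposed to a range of compound concentrations for 24 hrs; cytotoxicity read with a non-radioactive cytotoxicity (CytoTox 96) kit; TD50 derived by the Litchfield–Wilcoxon method.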

[2] = tested on: Rotavirus; assay: Antiviral activity against Rotavirus SA11 in MA104 cells assessed as inhibition of viral replication after 24 hrs by immunofluorescent assay and Western blotting analysis; format: functional; conditions: SA11, MA104, 24 h, read-out: ED50 (the source's name)
Summary of the method: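 Confluent MA104 monolayers infected 1 hr, PBS-washed, then given MEM with compound or DMSO (0.1%) plus trypsin 1 μg/ml. VP6 tracked by IFA (methanol fixation, anti-VP6 mAb, FITC secondary) or Western blot (β-actin control). ED50 derived from TCID50 titers at 24 hr post infection, MOI 0.05, by Litchfield–Wilcoxon.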

[3] = tested on: Rotavirus; assay: Antiviral activity against Rotavirus Wa in MA104 cells assessed as inhibition of viral replication after 24 hrs by immunofluorescent assay and Western blotting analysis; format: functional, organism-based
[4] = tested on: Rotavirus; assay: Virucidal activity against Rotavirus SA11 in MA104 cells assessed as reduction in viral titer at 100 uM pretreated for 2 hrs prior infection measured after 12 hrs postinfection by immunofluorescent assay; format: functional, organism-based
[5] = Therapeutic index, ratio of TD50 for monkey MA104 cells to ED50 for Rotavirus SA11; format: cell-based; conditions: read-out: Ratio TD50/ED50
Summary of the method: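 TD50: confluent MA104 cells exposed to graded compound concentrations for 24 hrs, cytotoxicity read with CytoTox 96 non-radioactive kit, Litchfield–Wilcoxon fit. ED50: SA11-infected MA104 (MOI 0.05) treated with compound plus trypsin 1 μg/ml, TCID50 titers at 24 hr, Litchfield–Wilcoxon. Index is TD50 divided by ED50.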

[6] = tested on: Rotavirus; assay: Virucidal activity against Rotavirus SA11 in MA104 cells assessed as reduction in viral titer at 100 uM pretreated for 2 hrs prior infection measured after 12 hrs postinfection by Western blotting analysis; format: functional, organism-based
[7] = tested on: MA104; assay: Inhibition of lipogenesis in monkey MA104 cells infected with Rotavirus SA11 assessed as inhibition of increase in lipid droplets at 1 uM after 10 hrs by NBD-cholesterol based fluorescence analysis; format: functional, cell-based; conditions: Macaca mulatta
Summary of the method: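 Confluent MA104 cells, mock- or SA11-infected at MOI 10, incubated with compound or 0.1% DMSO in medium with NBD-cholesterol 1 μg/ml and trypsin 1 μg/ml. Fixed at 10 hr post infection in 4% formaldehyde for 10 min, PBS-washed twice; lipid-droplet fluorescence viewed by fluorescence microscopy.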

[8] = tested on: Huh-7; assay: Inhibition of lipogenesis in human HuH7 cells assessed as inhibition of increase in lipid droplets at 1 uM after 72 hrs by NBD-cholesterol based fluorescence analysis; format: functional, cell-based
Summary of the method: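 Confluent uninfected Huh-7 cells, in which lipid droplets form spontaneously, treated with compound or 0.1% DMSO for 72 hrs. Medium then replaced with NBD-cholesterol (1 μg/ml) for a further 12 hrs. Cells fixed in 4% formaldehyde for 10 min, PBS-washed, and lipid-droplet fluorescence examined by fluorescence microscopy.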

Row | Compound | CC50 at 24 h [1] [µM] | EC50 [2] [µM] | inhibition [3] | inhibition [4] | selectivity ratio [5] | inhibition [6] | inhibition [7] | inhibition [8]
1 | CCC/C=C/C/C=C/C=C/C=C/C#N | 78.8 | 21.3 | Active |  |  |  |  | 
2 | C/C=C/C/C=C/CCC(=O)[C@H]1O[C@H]1C(N)=O [CERULENIN] | 56.7 | 28.5 |  |  |  |  |  | 
3 | C=C(C)[C@@H]1CC[C@]2(C(=O)O)CC[C@]3(C)[C@H](CC[C@@H]4[C@@]5(C)CC[C@H](O)C(C)(C)[C@@H]5CC[C@]43C)[C@@H]12 [BETULINIC ACID] | 27.8 | 22.5 |  |  |  |  |  | 
4 | CCC/C=C/C/C=C/C=C/C=N/NN=O [TRIACSIN C] | 49.6 | 0.2 |  | inactive | 248 | inactive | Active | Dose-dependent effect
5 | CCCCCCCCCCCCCCCCNc1ccc(C(=O)O)cc1 [CETABEN] | 75.5 | 11.3 |  |  |  |  |  | 
6 | CCC/C=C/C/C=C/C=C/C=N/NS(=O)(=O)CCl | 74 | 8.7 | Active |  |  |  |  | 
7 | CCC/C=C/C/C=C/C=C/C=N/N1CCCS1(=O)=O | 86.4 | 2.2 | Active |  |  |  | Active | Dose-dependent effect
8 | CCC/C=C/C/C=C/C=C/C=N/NS(=O)(=O)C(C)C | 90.2 | 9.8 | Active |  |  |  |  | 
9 | O=C(Nc1ccccc1)Nc1ccc(-c2ccc(C(=O)[C@@H]3CCC[C@H]3C(=O)O)cc2)cc1 | 85.4 | 23.2 |  |  |  |  |  | 
10 | CCC/C=C/C/C=C/C=C/C=N/NS(=O)(=O)CCCCl | 86.3 | 11.5 | Active |  |  |  |  | 
11 | C=C1C(=O)O[C@H](CCCCCCCC)[C@H]1C(=O)O | 28.5 | 21.2 |  |  |  |  |  | 
12 | Cc1c(C)c2c(c(C)c1O)CCC(C)(COc1ccc(CC3SC(=O)NC3=O)cc1)O2 (stereo unspecified) [TROGLITAZONE] | 18.5 | 5.8 |  |  |  |  |  | 
13 | CCCCCCCCCCC(C)(C)C(=O)Nc1c(OC)cc(OC)cc1OC [CL-976] | 8.5 | 4.3 |  |  |  |  |  | 
14 | CCC/C=C/C/C=C/C=C/CNc1ccc(C(=O)O)cc1 | 28.5 | 0.1 | Active | inactive | 285 | inactive | Active | Dose-dependent effect

Source: ChEMBL document CHEMBL1949627, “Novel triacsin C analogs as potential antivirals against rotavirus infections” (Eur J Med Chem, 2012)
